According to ChEMBL document CHEMBL4229550, “An antimycobacterial pleuromutilin analogue effective against dormant bacilli” (Bioorg Med Chem, 2018):
Converted amounts (≈) assume the structure as drawn. The source made the active and inactive calls. No cut-off for these calls is given here.

How the values were obtained:
[1] = Selectivity index, ratio of IC50 for African green monkey Vero cells to MIC100 for replicating Mycobacterium tuberculosis H37Rv by MABA; type: toxicity; conditions: read-out: Selectivity Index
How it was run: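 Vero cells are cultured in EMEM with 10% FBS and exposed for 72 h to 0.78–200 µg/mL. Medium is switched to phenol-red-free EMEM, MTT is added, and formazan is read at 570 nm to give IC50. The selectivity index is Vero IC50 divided by the MABA MIC.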

Streptococcus salivarius [2] = experiment: Bactericidal activity against Streptococcus salivarius ATCC 6301 incubated for 24 hrs under aerobic condition by MABA; type: functional; conditions: ATCC 6301, 24 h
Streptococcus salivarius [3] = experiment: Antibacterial activity against Streptococcus salivarius […] incubated for 24 hrs under aerobic condition by MABA; type: functional; conditions: read-out: MIC100
How it was run: (§1)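 Resazurin was then added from a 0.08% stock for 1 h. MIC100 was the lowest concentration where the dye stayed blue (pink means growth). Absorbance was also read at 570 and 600 nm.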

Staphylococcus aureus [4] = experiment: Bactericidal activity against Staphylococcus aureus incubated for 24 hrs under aerobic condition by MABA; type: functional
Staphylococcus aureus [5] = experiment: Bactericidal activity against Staphylococcus aureus BAA 44 incubated for 24 hrs under aerobic condition by MABA; type: functional; conditions: BAA 44, 24 h
Escherichia coli [6] = experiment: Antibacterial activity against Escherichia coli ATCC 10798 incubated for 24 hrs under aerobic condition by MABA; type: functional; conditions: ATCC 10798, 24 h, read-out: MIC100
How it was run: (§2)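 Mid-log cultures at OD 0.5 were exposed to serial dilutions under aerobic conditions at 37 °C for 24 h. Resazurin was then added from a 0.08% stock for 1 h. MIC100 was the lowest concentration where the dye stayed blue (pink means growth). Absorbance was also read at 570 and 600 nm.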

[7] = test system: Mycolicibacterium smegmatis; experiment: Antibacterial activity against Mycobacterium smegmatis ATCC 607 incubated for 48 hrs under aerobic condition by MABA; type: functional; conditions: ATCC 607, 48 h, read-out: MIC100
How it was run: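 Mid-log culture at OD 0.5 was incubated with serial dilutions aerobically at 37 °C for 48 h. Resazurin was then added from a 0.08% stock for 1 h. MIC100 was the lowest concentration that stayed blue; absorbance was also read at 570/600 nm.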

[8] = test system: Mycobacterium tuberculosis; experiment: Bactericidal activity against Mycobacterium tuberculosis H37Rv at 2 times MIC measured every 24 hrs up to 12 days by time kill assay relative to control; type: functional
How it was run: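 Mid-log H37Rv (OD 0.5) is diluted to OD 0.25 and exposed at MIC, 2×MIC or 4×MIC. Every 24 h cultures are diluted 10- to 10,000-fold and plated on 7H10/OADC agar. Plates are incubated 15 days at 37 °C before colony counts.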

Staphylococcus aureus [9] = experiment: Bactericidal activity against Staphylococcus aureus BAA 2094 incubated for 24 hrs under aerobic condition by MABA; type: functional; conditions: BAA 2094, 24 h
Klebsiella pneumoniae [10] = experiment: Bactericidal activity against Klebsiella pneumoniae ATCC 12019 incubated for 24 hrs under aerobic condition by MABA; type: functional; conditions: ATCC 12019, 24 h
Enterococcus faecalis [11] = experiment: Bactericidal activity against Enterococcus faecalis ATCC 349 incubated for 24 hrs under aerobic condition by MABA; type: functional; conditions: ATCC 349, 24 h
Bacillus subtilis [12] = experiment: Bactericidal activity against Bacillus subtilis ATCC 6051 incubated for 24 hrs under aerobic condition by MABA; type: functional; conditions: ATCC 6051, 24 h
Enterococcus faecalis [13] = experiment: Bactericidal activity against Enterococcus faecalis ATCC 19433 incubated for 24 hrs under aerobic condition by MABA; type: functional; conditions: ATCC 19433, 24 h
Staphylococcus aureus [14] = experiment: Antibacterial activity against Staphylococcus aureus ATCC 25923 incubated for 24 hrs under aerobic condition by MABA; type: functional; conditions: ATCC 25923, 24 h, read-out: MIC100; how it was run: as §2
Enterococcus faecalis [15] = experiment: Antibacterial activity against Enterococcus faecalis ATCC 19433 incubated for 24 hrs under aerobic condition by MABA; type: functional; conditions: ATCC 19433, 24 h, read-out: MIC100; how it was run: as §2
Vero = experiment: Cytotoxicity against African green monkey Vero cells assessed as reduction in cell viability after 72 hrs by MTT assay; type: cell-based; conditions: Chlorocebus sabaeus
How it was run: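 Vero cells were grown in complete EMEM with 10% FBS and exposed for 72 h to 0.78–200 µg/mL. The medium was then swapped for phenol-red-free EMEM and MTT was added. Formazan absorbance was read at 570 nm to give IC50.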

[16] = test system: Mycobacterium tuberculosis; experiment: Antibacterial activity against Mycobacterium tuberculosis; type: functional; conditions: read-out: MIC100
How it was run: (§3)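 Mtb H37Rv grown in 7H9/OADC at 37 °C with shaking to OD600 0.5. The 0.5-OD culture is exposed aerobically to serial dilutions for 15 days at 37 °C. Resazurin (0.02% stock) is then added for 4 h at 37 °C with shaking.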

Streptococcus pneumoniae [17] = experiment: Bactericidal activity against Streptococcus pneumoniae ATCC 6301 incubated for 24 hrs under aerobic condition by MABA; type: functional; conditions: ATCC 6301, 24 h
Clostridioides difficile = experiment: Bactericidal activity against Clostridium difficile ATCC 700057 incubated for 24 hrs […] by MABA; type: functional; conditions: ATCC 700057, 24 h
Staphylococcus aureus [18] = experiment: Bactericidal activity against Staphylococcus aureus ATCC 25923 incubated for 24 hrs under aerobic condition by MABA; type: functional; conditions: ATCC 25923, 24 h
Escherichia coli [19] = experiment: Bactericidal activity against Escherichia coli ATCC 10798 incubated for 24 hrs under aerobic condition by MABA; type: functional; conditions: ATCC 10798, 24 h
[20] = test system: Mycolicibacterium smegmatis; experiment: Bactericidal activity against Mycobacterium smegmatis ATCC 607 incubated for 48 hrs under aerobic condition by MABA; type: functional; conditions: ATCC 607, 48 h
Staphylococcus aureus [21] = experiment: Antibacterial activity against Staphylococcus aureus BAA 2094 incubated for 24 hrs under aerobic condition by MABA; type: functional; conditions: BAA 2094, 24 h, read-out: MIC100; how it was run: as §1
Staphylococcus aureus [22] = experiment: Antibacterial activity against Staphylococcus aureus BAA 1683 incubated for 24 hrs under aerobic condition by MABA; type: functional; conditions: BAA 1683, 24 h, read-out: MIC100; how it was run: as §2
Staphylococcus aureus [23] = experiment: Antibacterial activity against Staphylococcus aureus incubated for 24 hrs under aerobic condition by MABA; type: functional; conditions: read-out: MIC100; how it was run: as §1
Erythrocyte = experiment: Hemolytic activity in sheep erythrocytes after 2 hrs; type: ADME, cell-based; conditions: Ovis aries
How it was run: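 Washed heparinized sheep erythrocytes at 3% in buffer pH 7.4 were treated with 2–200 µg/mL for 2 h at 37 °C with gentle shaking. Triton X-100 (0.01–1%) was the positive control and PEG:H2O diluent the negative control. Released hemoglobin was read at OD540 and % hemolysis calculated against both controls.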

Acinetobacter baumannii [24] = experiment: Bactericidal activity against Acinetobacter baumannii ATCC 19606 incubated for 24 hrs under aerobic condition by MABA; type: functional; conditions: ATCC 19606 = CIP 70.34 = JCM 6841, 24 h
Klebsiella pneumoniae [25] = experiment: Antibacterial activity against Klebsiella pneumoniae ATCC 12019 incubated for 24 hrs under aerobic condition by MABA; type: functional; conditions: ATCC 12019, 24 h, read-out: MIC100; how it was run: as §2
Escherichia coli [26] = experiment: Inhibition of protein translation/transcription in Escherichia coli S30 cell extract at 0.1 ug/ml using circular DNA with pBESTluc after 60 mins by luciferase reporter gene assay; type: functional
How it was run: (§4)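 Coupled transcription/translation used E. coli S30 extract, amino acid mix and premix, with the pBESTluc template carrying firefly luciferase under the tac promoter. Compounds were added in DMSO and reactions were started with DNA. Incubation was 60 min at 37 °C, stopped on ice, and luciferase was read after adding assay substrate.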

Escherichia coli [27] = experiment: Inhibition of protein translation/transcription in Escherichia coli S30 cell extract at 0.5 ug/ml using circular DNA with pBESTluc after 60 mins by luciferase reporter gene assay; type: functional; how it was run: as §4
Staphylococcus aureus [28] = experiment: Antibacterial activity against Staphylococcus aureus BAA 44 incubated for 24 hrs under aerobic condition by MABA; type: functional; conditions: BAA 44, 24 h, read-out: MIC100; how it was run: as §2
Staphylococcus aureus [29] = experiment: Bactericidal activity against Staphylococcus aureus BAA 1683 incubated for 24 hrs under aerobic condition by MABA; type: functional; conditions: BAA 1683, 24 h
Bacillus subtilis [30] = experiment: Antibacterial activity against Bacillus subtilis ATCC 6051 incubated for 24 hrs under aerobic condition by MABA; type: functional; conditions: ATCC 6051, 24 h, read-out: MIC100; how it was run: as §2
[31] = Metabolic stability in Sprague-Dawley rat liver microsomes at 500 ng/ml preincubated for 5 mins followed by NADPH addition […] by C-MS/MS analysis; type: ADME, microsome; conditions: 10 min
Acinetobacter baumannii [32] = experiment: Antibacterial activity against Acinetobacter baumannii ATCC 19606 incubated for 24 hrs under aerobic condition by MABA; type: functional; conditions: ATCC 19606 = CIP 70.34 = JCM 6841, 24 h, read-out: MIC100; how it was run: as §2
Streptococcus pneumoniae [33] = experiment: Antibacterial activity against Streptococcus pneumoniae ATCC 6301 incubated for 24 hrs under aerobic condition by MABA; type: functional; conditions: ATCC 6301, 24 h, read-out: MIC100; how it was run: as §2
Enterococcus faecalis [34] = experiment: Antibacterial activity against Enterococcus faecalis ATCC 349 incubated for 24 hrs under aerobic condition by MABA; type: functional; conditions: ATCC 349, 24 h, read-out: MIC100; how it was run: as §2
[35] = test system: Mycobacterium tuberculosis; experiment: Bactericidal activity against replicating Mycobacterium tuberculosis H37Rv incubated for 15 days under aerobic condition by MABA; type: functional; conditions: 360 h; how it was run: as §3

For `C=C[C@]1(C)C[C@@H](OC(=O)CSC(C)(C)CNC(=O)[C@H](N)CC(C)C)[C@]2(C)[C@H](C)CC[C@]3(CCC(=O)[C@H]32)[C@@H](C)[C@@H]1O`, the selectivity ratio [1] was 16, the MBC (Streptococcus salivarius [2]) was greater than 25 µg/mL and the MIC (Streptococcus salivarius [3]) was 6.25 µg/mL (≈ 10.8 µM). It also gave an MBC (Staphylococcus aureus [4]) of 0.8 µg/mL (≈ 1.38 µM), an MBC (Staphylococcus aureus [5]) greater than 25 µg/mL and an MIC (Escherichia coli [6]) of 12.5 µg/mL (≈ 21.6 µM). For the same compound, the MIC [7] was 6.25 µg/mL (≈ 10.8 µM), the Activity [8] was 100% and the MBC (Staphylococcus aureus [9]) was greater than 25 µg/mL. For the same compound, the MBC (Klebsiella pneumoniae [10]) was greater than 25 µg/mL, the MBC (Enterococcus faecalis [11]) was greater than 25 µg/mL and the MBC (Bacillus subtilis [12]) was 25 µg/mL (≈ 43.2 µM). It also gave an MBC (Enterococcus faecalis [13]) of 25 µg/mL (≈ 43.2 µM), an MIC (Staphylococcus aureus [14]) greater than 25 µg/mL and an MIC (Enterococcus faecalis [15]) of 12.5 µg/mL (≈ 21.6 µM). The IC50 (Vero) was 25 µg/mL (≈ 43.2 µM), the MIC [16] was less than 6.25 µg/mL and the MBC (Streptococcus pneumoniae [17]) was greater than 25 µg/mL. For the same compound, the MBC (Clostridioides difficile) was 1.56 µg/mL (≈ 2.69 µM), the MBC (Staphylococcus aureus [18]) was greater than 25 µg/mL and the MBC (Escherichia coli [19]) was greater than 25 µg/mL. The MBC [20] was greater than 25 µg/mL, the MIC (Staphylococcus aureus [21]) was greater than 25 µg/mL and the MIC (Staphylococcus aureus [22]) was greater than 25 µg/mL. The MIC (Staphylococcus aureus [23]) was 0.4 µg/mL (≈ 0.691 µM), the IC50 (Erythrocyte) was greater than 200 µM and the MBC (Acinetobacter baumannii [24]) was 25 µg/mL (≈ 43.2 µM). For the same compound, the MIC (Klebsiella pneumoniae [25]) was 25 µg/mL (≈ 43.2 µM), the inhibition (Escherichia coli [26]) was “Active” and the inhibition (Escherichia coli [27]) was “Active”. The MIC (Staphylococcus aureus [28]) was greater than 25 µg/mL, the MBC (Staphylococcus aureus [29]) was greater than 25 µg/mL and the MIC (Bacillus subtilis [30]) was 12.5 µg/mL (≈ 21.6 µM). The Stability [31] was “Unstable”, the MIC (Acinetobacter baumannii [32]) was 12.5 µg/mL (≈ 21.6 µM) and the MIC (Streptococcus pneumoniae [33]) was 25 µg/mL (≈ 43.2 µM). For the same compound, the MIC (Enterococcus faecalis [34]) was greater than 25 µg/mL and the MBC [35] was 1.46 µg/mL (≈ 2.52 µM).
